Laboratory results as given in ChEMBL document CHEMBL1155297, “Synthesis, antimicrobial and antioxidant activities of substituted pyrazoles, isoxazoles, pyrimidine and thioxopyrimidine derivatives” (2009).

How the values were obtained:
Type in all cases: functional
Staphylococcus aureus [1] = assay: Antibacterial activity against Staphylococcus aureus NCIM 5021 at 200 ug/disk after 24 hrs by agar disk diffusion method; conditions: NCIM 5021, 24 h, read-out: IZ
Outline: (§1)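 Agar disc diffusion on nutrient agar plates pre-inoculated with each bacterium. Sterile 6 mm filter-paper discs were moistened with compound in DMSO at the stated per-disc amount. Plates were incubated at 37 °C, and the growth-inhibition zone diameter was read after 24 h. Each determination was run in triplicate, and the mean of three independent readings is reported.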

Staphylococcus aureus [2] = assay: Antibacterial activity against Staphylococcus aureus NCIM 5021 at 100 ug/disk after 24 hrs by agar disk diffusion method; conditions: NCIM 5021, 24 h, read-out: IZ; outline: as §1
Klebsiella pneumoniae [3] = assay: Antibacterial activity against Klebsiella pneumoniae NCIM 2957 at 100 ug/disk after 24 hrs by agar disk diffusion method; conditions: NCIM 2957, 24 h, read-out: IZ; outline: as §1
Fusarium solani [4] = assay: Antifungal activity against Fusarium solani NCIM 1330 at 100 ug/disk after 48 hrs by agar disk diffusion method; conditions: NCIM 1330, 48 h, read-out: IZ
Outline: (§2)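 Fungal disc diffusion on nutrient agar plates pre-inoculated with each fungus. 6 mm sterile paper discs carried the compound in DMSO at the stated amount per disc. Plates were held at 37 °C, and inhibition-zone diameter was measured after 48 h. Values are the mean of three independent triplicate readings.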

Bacillus subtilis [5] = assay: Antibacterial activity against Bacillus subtilis NCIM 2063 at 100 ug/disk after 24 hrs by agar disk diffusion method; conditions: NCIM 2063, 24 h, read-out: IZ; outline: as §1
Curvularia lunata [6] = assay: Antifungal activity against Curvularia lunata NCIM 716 at 200 ug/disk after 48 hrs by agar disk diffusion method; conditions: NCIM 716, 48 h, read-out: IZ; outline: as §2
[7] = test system: Radical scavenging activity; assay: Antioxidant activity assessed as DPPH free radical scavenging activity at 100 uM after 20 mins
Outline: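 DPPH scavenging: compound solutions were added to DPPH in dioxane/ethanol and kept at ambient temperature for 20 min. Absorbance was read at 517 nm. The test–control difference was expressed as percent DPPH radical scavenging.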

Klebsiella pneumoniae [8] = assay: Antibacterial activity against Klebsiella pneumoniae NCIM 2957 at 200 ug/disk after 24 hrs by agar disk diffusion method; conditions: NCIM 2957, 24 h, read-out: IZ; outline: as §1
Proteus vulgaris [9] = assay: Antibacterial activity against Proteus vulgaris NCIM 2027 at 200 ug/disk after 24 hrs by agar disk diffusion method; conditions: NCIM 2027, 24 h, read-out: IZ; outline: as §1
Fusarium solani [10] = assay: Antifungal activity against Fusarium solani NCIM 1330 at 200 ug/disk after 48 hrs by agar disk diffusion method; conditions: NCIM 1330, 48 h, read-out: IZ; outline: as §2
Proteus vulgaris [11] = assay: Antibacterial activity against Proteus vulgaris NCIM 2027 at 100 ug/disk after 24 hrs by agar disk diffusion method; conditions: NCIM 2027, 24 h, read-out: IZ; outline: as §1
Bacillus subtilis [12] = assay: Antibacterial activity against Bacillus subtilis NCIM 2063 at 200 ug/disk after 24 hrs by agar disk diffusion method; conditions: NCIM 2063, 24 h, read-out: IZ; outline: as §1
[13] = Antioxidant activity assessed as nitric oxide production at 100 uM after 120 mins by Griess reagent method
Outline: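 Nitric oxide assay with Griess read-out. At intervals, 0.5 ml of incubation solution was mixed with 0.5 ml Griess reagent (1% sulfanilamide, 0.1% N-naphthylethylenediamine dihydrochloride, 2% o-phosphoric acid in water). The control received an equal amount of solvent and was handled identically.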

Aspergillus niger [14] = assay: Antifungal activity against Aspergillus niger NCIM 596 at 100 ug/disk after 48 hrs by agar disk diffusion method; conditions: NCIM 596, 48 h, read-out: IZ; outline: as §2
Curvularia lunata [15] = assay: Antifungal activity against Curvularia lunata NCIM 716 at 100 ug/disk after 48 hrs by agar disk diffusion method; conditions: NCIM 716, 48 h, read-out: IZ; outline: as §2
Aspergillus niger [16] = assay: Antifungal activity against Aspergillus niger NCIM 596 at 200 ug/disk after 48 hrs by agar disk diffusion method; conditions: NCIM 596, 48 h, read-out: IZ; outline: as §2

With NC1=NC(=S)N=C(N)C1C(CS(=O)(=O)c1ccc(Cl)cc1)S(=O)(=O)c1ccc(Cl)cc1 (stereo unspecified) the zone of inhibition at 200 µg/disc (Staphylococcus aureus [1]) was 27 mm, the zone of inhibition at 100 µg/disc (Staphylococcus aureus [2]) was 25 mm and the zone of inhibition at 100 µg/disc (Klebsiella pneumoniae [3]) was 20 mm. It also gave a zone of inhibition at 100 µg/disc (Fusarium solani [4]) of 22 mm, a zone of inhibition at 100 µg/disc (Bacillus subtilis [5]) of 23 mm and a zone of inhibition at 200 µg/disc (Curvularia lunata [6]) of 28 mm. The inhibition [7] was 47.9%, the zone of inhibition at 200 µg/disc (Klebsiella pneumoniae [8]) was 22 mm and the zone of inhibition at 200 µg/disc (Proteus vulgaris [9]) was 23 mm. The zone of inhibition at 200 µg/disc (Fusarium solani [10]) was 25 mm, the zone of inhibition at 100 µg/disc (Proteus vulgaris [11]) was 21 mm and the zone of inhibition at 200 µg/disc (Bacillus subtilis [12]) was 25 mm. For the same compound, the inhibition [13] was 48.5%, the zone of inhibition at 100 µg/disc (Aspergillus niger [14]) was 20 mm and the zone of inhibition at 100 µg/disc (Curvularia lunata [15]) was 25 mm. The zone of inhibition at 200 µg/disc (Aspergillus niger [16]) was 23 mm.

Compound Cc1ccc(C(=O)CC(C(=O)c2ccc(C)cc2)C2C(N)=NC(=O)N=C2N)cc1 (stereo unspecified) has a zone of inhibition at 200 µg/disc (Staphylococcus aureus [1]) of 15 mm, a zone of inhibition at 100 µg/disc (Staphylococcus aureus [2]) of 12 mm and a zone of inhibition at 100 µg/disc (Klebsiella pneumoniae [3]) of 10 mm. The zone of inhibition at 100 µg/disc (Fusarium solani [4]) was 14 mm, the zone of inhibition at 100 µg/disc (Bacillus subtilis [5]) was 11 mm and the zone of inhibition at 200 µg/disc (Curvularia lunata [6]) was 17 mm. It also gave an inhibition [7] of 28.6%, a zone of inhibition at 200 µg/disc (Klebsiella pneumoniae [8]) of 12 mm and a zone of inhibition at 200 µg/disc (Proteus vulgaris [9]) of 14 mm. It also gave a zone of inhibition at 200 µg/disc (Fusarium solani [10]) of 18 mm, a zone of inhibition at 100 µg/disc (Proteus vulgaris [11]) of 13 mm and a zone of inhibition at 200 µg/disc (Bacillus subtilis [12]) of 12 mm. For the same compound, the inhibition [13] was 27.2%, the zone of inhibition at 100 µg/disc (Aspergillus niger [14]) was 13 mm and the zone of inhibition at 100 µg/disc (Curvularia lunata [15]) was 15 mm. For the same compound, the zone of inhibition at 200 µg/disc (Aspergillus niger [16]) was 15 mm.

In the case of Cc1ccc(C(=O)CC(C(=O)c2ccc(C)cc2)C2C(=N)ON=C2N)cc1 (stereo unspecified), the zone of inhibition at 200 µg/disc (Staphylococcus aureus [1]) is reported as 25 mm, the zone of inhibition at 100 µg/disc (Staphylococcus aureus [2]) is reported as 22 mm and the zone of inhibition at 100 µg/disc (Klebsiella pneumoniae [3]) is reported as 22 mm. For the same compound, the zone of inhibition at 100 µg/disc (Fusarium solani [4]) was 32 mm, the zone of inhibition at 100 µg/disc (Bacillus subtilis [5]) was 26 mm and the zone of inhibition at 200 µg/disc (Curvularia lunata [6]) was 33 mm. For the same compound, the inhibition [7] was 58.1%, the zone of inhibition at 200 µg/disc (Klebsiella pneumoniae [8]) was 24 mm and the zone of inhibition at 200 µg/disc (Proteus vulgaris [9]) was 23 mm. For the same compound, the zone of inhibition at 200 µg/disc (Fusarium solani [10]) was 34 mm, the zone of inhibition at 100 µg/disc (Proteus vulgaris [11]) was 21 mm and the zone of inhibition at 200 µg/disc (Bacillus subtilis [12]) was 28 mm. It also gave an inhibition [13] of 54.3%, a zone of inhibition at 100 µg/disc (Aspergillus niger [14]) of 24 mm and a zone of inhibition at 100 µg/disc (Curvularia lunata [15]) of 31 mm. For the same compound, the zone of inhibition at 200 µg/disc (Aspergillus niger [16]) was 27 mm.

With NC1=NC(=S)N=C(N)C1C(CS(=O)(=O)c1ccccc1)S(=O)(=O)c1ccccc1 (stereo unspecified) the zone of inhibition at 200 µg/disc (Staphylococcus aureus [1]) was 25 mm, the zone of inhibition at 100 µg/disc (Staphylococcus aureus [2]) was 22 mm and the zone of inhibition at 100 µg/disc (Klebsiella pneumoniae [3]) was 21 mm. The zone of inhibition at 100 µg/disc (Fusarium solani [4]) was 18 mm, the zone of inhibition at 100 µg/disc (Bacillus subtilis [5]) was 23 mm and the zone of inhibition at 200 µg/disc (Curvularia lunata [6]) was 22 mm. For the same compound, the inhibition [7] was 46.9%, the zone of inhibition at 200 µg/disc (Klebsiella pneumoniae [8]) was 23 mm and the zone of inhibition at 200 µg/disc (Proteus vulgaris [9]) was 21 mm. For the same compound, the zone of inhibition at 200 µg/disc (Fusarium solani [10]) was 20 mm, the zone of inhibition at 100 µg/disc (Proteus vulgaris [11]) was 19 mm and the zone of inhibition at 200 µg/disc (Bacillus subtilis [12]) was 26 mm. The inhibition [13] was 45.8%, the zone of inhibition at 100 µg/disc (Aspergillus niger [14]) was 16 mm and the zone of inhibition at 100 µg/disc (Curvularia lunata [15]) was 19 mm. It also gave a zone of inhibition at 200 µg/disc (Aspergillus niger [16]) of 19 mm.

CN1C(=N)C(C(CC(=O)c2ccccc2)C(=O)c2ccccc2)C(=N)N(C)C1=O (stereo unspecified) gave a zone of inhibition at 200 µg/disc (Staphylococcus aureus [1]) of 13 mm, a zone of inhibition at 100 µg/disc (Staphylococcus aureus [2]) of 10 mm and a zone of inhibition at 100 µg/disc (Klebsiella pneumoniae [3]) of 7 mm. The zone of inhibition at 100 µg/disc (Fusarium solani [4]) was 11 mm, the zone of inhibition at 100 µg/disc (Bacillus subtilis [5]) was 9 mm and the zone of inhibition at 200 µg/disc (Curvularia lunata [6]) was 15 mm. For the same compound, the inhibition [7] was 23.8%, the zone of inhibition at 200 µg/disc (Klebsiella pneumoniae [8]) was 9 mm and the zone of inhibition at 200 µg/disc (Proteus vulgaris [9]) was 8 mm. The zone of inhibition at 200 µg/disc (Fusarium solani [10]) was 13 mm, the zone of inhibition at 100 µg/disc (Proteus vulgaris [11]) was 6 mm and the zone of inhibition at 200 µg/disc (Bacillus subtilis [12]) was 11 mm. The inhibition [13] was 22.6%, the zone of inhibition at 100 µg/disc (Aspergillus niger [14]) was 12 mm and the zone of inhibition at 100 µg/disc (Curvularia lunata [15]) was 13 mm. It also gave a zone of inhibition at 200 µg/disc (Aspergillus niger [16]) of 16 mm.

NC1=NC(=O)N=C(N)C1C(CS(=O)(=O)c1ccccc1)S(=O)(=O)c1ccccc1 (stereo unspecified) gave a zone of inhibition at 200 µg/disc (Staphylococcus aureus [1]) of 20 mm, a zone of inhibition at 100 µg/disc (Staphylococcus aureus [2]) of 18 mm and a zone of inhibition at 100 µg/disc (Klebsiella pneumoniae [3]) of 16 mm. The zone of inhibition at 100 µg/disc (Fusarium solani [4]) was 14 mm, the zone of inhibition at 100 µg/disc (Bacillus subtilis [5]) was 16 mm and the zone of inhibition at 200 µg/disc (Curvularia lunata [6]) was 21 mm. For the same compound, the inhibition [7] was 28.8%, the zone of inhibition at 200 µg/disc (Klebsiella pneumoniae [8]) was 18 mm and the zone of inhibition at 200 µg/disc (Proteus vulgaris [9]) was 16 mm. The zone of inhibition at 200 µg/disc (Fusarium solani [10]) was 19 mm, the zone of inhibition at 100 µg/disc (Proteus vulgaris [11]) was 14 mm and the zone of inhibition at 200 µg/disc (Bacillus subtilis [12]) was 19 mm. The inhibition [13] was 29.7%, the zone of inhibition at 100 µg/disc (Aspergillus niger [14]) was 15 mm and the zone of inhibition at 100 µg/disc (Curvularia lunata [15]) was 18 mm. For the same compound, the zone of inhibition at 200 µg/disc (Aspergillus niger [16]) was 18 mm.
